This passage reports Paw swelling and No. of mice results from ChEMBL document CHEMBL1130100, “Stabilized analogs of thymopentin. 3. Evaluation of ketomethylene pseudopeptides for antiarthritic properties” (1997).

Values joined by “and” are separate entries in the source; they are usually repeats but may differ in a detail not shown here. Equal entries are not always repeated.

Holding throughout (type): functional
Assay [1] has as its system Mus musculus. Put plainly: Extent of paw swelling after treatment with thymopentin-5 (TP-5) compound in the Mouse Type II collagen arthritis at a dosage of 0.001 mg/kg on day 30. In a few lines: (§1)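 DBA/1 Lac mice immunized with bovine type II collagen (100 μg) in Freund's complete adjuvant at four to six back sites, then boosted ip (100 μg) on day 21. Dosing was iv in sterile saline every second day from day 19 through day 40, 12 mice per dose. Each hind paw was measured by caliper. Result given as % of untreated swelling after subtracting age-matched normal paw.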

The subject of assay [2] is Mus musculus. Put plainly: On set and incidence of arthritis in the Mouse Type II collagen model at 0.5 dose mg/kg on day 44, expressed as number of mice treated out of 12 tested. The method, boiled down: (§2)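 DBA/1 Lac mice sensitized with bovine type II collagen (100 μg) in Freund's complete adjuvant, ip boost (100 μg) on day 21. Freshly dissolved compound in sterile saline was given iv every second day, day 19 through day 40, groups of 12. A mouse was scored arthritic if erythema or edema was present on any digit, paw or appendage. Incidence reported as number positive of 12.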

The test system of assay [3] is Mus musculus. Briefly: On set and incidence of arthritis in the Mouse Type II collagen model following 0.5 mg/kg on day 30. In a few lines:
as §2

In assay [4] the test system is Mus musculus. Briefly: On set and incidence of arthritis in the Mouse Type II collagen model at 0.5 dose mg/kg on day 40,expressed as number of mice treated out of 12 tested. In a few lines: as §2
The subject of assay [5] is Mus musculus. Put plainly: On set and incidence of arthritis in the Mouse Type II collagen model at 0.5 dose mg/kg on day 37, expressed as number of mice treated out of 12 tested. The method, boiled down:
as §2

For assay [6], the system named is Mus musculus. Briefly: 68 Extent of paw swelling after treatment with thymopentin-5 (TP-5) compound in the Mouse Type II collagen arthritis at a dosage of 0.001 mg/kg on day 30. The method, boiled down:
as §1

For assay [7], the system named is Mus musculus. Put plainly: On set and incidence of arthritis in the Mouse Type II collagen model at 0.5 dose mg/kg on day 40, expressed as number of mice treated out of 12 tested. In a few lines:
as §2

Assay [8] concerns Mus musculus. Put plainly: Extent of paw swelling after treatment with thymopentin-5 (TP-5) compound in the Mouse Type II collagen arthritis at a dosage of 0.01 mg/kg on day 37. The method, boiled down: as §1
Assay [9] concerns Mus musculus. Put plainly: Extent of paw swelling after treatment with thymopentin-5 (TP-5) compound in the Mouse Type II collagen arthritis at a dosage of 0.01 mg/kg on day 30. In a few lines:
as §1

The subject of assay [10] is Mus musculus. Put plainly: Extent of paw swelling after treatment with thymopentin-5 (TP-5) compound in the Mouse Type II collagen arthritis at a dosage of 0.01 mg/kg on day 44. The method, boiled down: as §1
Assay [11] concerns Mus musculus. Put plainly: Extent of paw swelling after treatment with thymopentin-5 (TP-5) compound in the Mouse Type II collagen arthritis at a dosage of 0.501 mg/kg on day 40. Conditions: dose 0.01 mg/kg; in the assay text read “0.01 mg/kg” for “0.501 mg/kg”. The method, boiled down:
as §1

The subject of assay [12] is Mus musculus. Put plainly: Extent of paw swelling after treatment with thymopentin-5 (TP-5) compound in the Mouse Type II collagen arthritis at a dosage of 1.0 mg/kg on day 37. The method, boiled down:
as §1

The subject of assay [13] is Mus musculus. Put plainly: Extent of paw swelling after treatment with thymopentin-5 (TP-5) compound in the Mouse Type II collagen arthritis at 1 mg/kg on day 30. In a few lines: as §1
For assay [14], the system named is Mus musculus. Briefly: Extent of paw swelling after treatment with thymopentin-5 (TP-5) compound in the Mouse Type II collagen arthritis at a dosage of 1.0 mg/kg on day 40. In a few lines: as §1
The subject of assay [15] is Mus musculus. Put plainly: Extent of paw swelling after treatment with thymopentin-5 (TP-5) compound in the Mouse Type II collagen arthritis at a dosage of 1.0 mg/kg on day 44. In a few lines: as §1
For assay [16], the system named is Mus musculus. Briefly: On set and incidence of arthritis in the Mouse Type II collagen model at 0.5 dose mg/kg on day 40, expressed as ratio of number treated to that of control:12 animals tested. The method, boiled down:
as §2

The test system of assay [17] is Mus musculus. Briefly: Extent of paw swelling after treatment with thymopentin-5 (TP-5) compound in the Mouse Type II collagen arthritis at a dosage of 0.5 mg/kg on day 37. In a few lines: as §1
In assay [18] the test system is Mus musculus. Put plainly: Extent of paw swelling after treatment with thymopentin-5 (TP-5) compound in the Mouse Type II collagen arthritis at a dosage of 0.5 mg/kg on day 44. In a few lines:
as §1

For assay [19], the system named is Mus musculus. Put plainly: Extent of paw swelling after treatment with thymopentin-5 (TP-5) compound in the Mouse Type II collagen arthritis at a dosage of 0.5 mg/kg on day 30. In a few lines:
as §1

Assay [20] relates to Mus musculus. Briefly: Extent of paw swelling after treatment with thymopentin-5 (TP-5) compound in the Mouse Type II collagen arthritis at a dosage of 0.5 mg/kg on day 40. The method, boiled down: as §1
The subject of assay [21] is Mus musculus. Put plainly: On set and incidence of arthritis in the Mouse Type II collagen model at 0.5 dose mg/kg on day 40, expressed as ratio of number treated to that of control. The method, boiled down:
as §2

Assay [22] concerns Rattus norvegicus. Put plainly: extent of paw swelling following treatment with the compound in the rat adjuvant arthritis model observed on day 16 at 0.050 mg/kg dose. Conditions: dose 0.05 mg/kg. In a few lines: (§3)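 Rat adjuvant arthritis with iv dosing every second day, starting 2 days before the adjuvant/antigen challenge. Initial doses ranged 0.05 to 0.50 mg/kg, eight rats per dose. Each hind paw was measured by caliper. Swelling minus age-matched normal paw, expressed as % of untreated animals.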

In assay [23] the test system is Rattus norvegicus. Put plainly: extent of paw swelling following treatment with the compound in the rat adjuvant arthritis model observed on day 19 at 0.050 mg/kg dose. Particulars: dose 0.05 mg/kg. The method, boiled down: as §3
Assay [24] has as its system Mus musculus. Put plainly: On set and incidence of arthritis in the Mouse Type II collagen model at 0.5 dose mg/kg on day 37, expressed as ratio of number treated to that of control. In a few lines:
as §2

For assay [25], the system named is Mus musculus. Put plainly: 60 Extent of paw swelling after treatment with thymopentin-5 (TP-5) compound in the Mouse Type II collagen arthritis at a dosage of 1.0 mg/kg on day 30. In a few lines:
as §1

The subject of assay [26] is Rattus norvegicus. Briefly: extent of paw swelling following treatment with the compound in the rat adjuvant arthritis model observed on day 12 at 0.050 mg/kg dose. Particulars: dose 0.05 mg/kg. In a few lines:
as §3

Assay [27] has as its system Mus musculus. Briefly: On set and incidence of arthritis in the Mouse Type II collagen model at 0.5 dose mg/kg on day 44, expressed as ratio of number treated to that of control. In a few lines:
as §2

Turning to `CCCC[C@@H](C(=O)N[C@@H](CC(=O)O)C(=O)N[C@H](C(=O)C[C@H](Cc1ccccc1)C(=O)O)C(C)C)N(C)C(=O)[C@@H](N)CCCN=C(N)N`, the Paw swelling in assay [1] is 90% and 43%; in [6], 90%. For the same compound, the No. of mice in [2] came out at 8; in assay [3] it was 7; in [4], 7; in assay [5], 7.
`CC(C)[C@H](NC(=O)[C@H](CC(=O)O)NC(=O)[C@@H]1CCCN1C(=O)[C@@H](N)CCCN=C(N)N)C(=O)C[C@@H](Cc1ccccc1)C(=O)O` (stereo in doubt; 1b-A): the results for the No. of mice in [2], in [7] and in assay [3] (0.5 mg/kg) were 9, 9 and 8, respectively. Moreover, the Paw swelling is 72% in [8], 62% in assay [9], 47% in assay [10] and 60% in [11].
Take `CC(C)[C@H](NC(=O)[C@H](CC(=O)O)NC(=O)[C@@H]1CCCN1C(=O)[C@@H](N)CCCN=C(N)N)C(=O)C[C@@H](Cc1ccccc1)C(=O)O` (stereo in doubt; 1b-B): the No. of mice in assay [2] amounted to 11; in [7] it was 10; in assay [3] (0.5 mg/kg), 6; in [5], 9. Further, the Paw swelling is 59% in assay [12], 66% in assay [13], 42% in assay [14] and 53% in assay [15].
Consider `CC(C)[C@H](NC(=O)[C@H](CC(=O)O)NC(=O)[C@H](CCCCN)NC(=O)[C@@H](N)CCCN=C(N)N)C(=O)C[C@@H](Cc1ccccc1)C(=O)O`, for which the No. of mice in assay [16] was found to be 8; in assay [2], 7; in [3], 5; in assay [5], 7. Also, the Paw swelling in [17] is listed as 100%; in [18], 53%; in assay [19], 100%; in assay [20], 93%.
In the case of `CCCC[C@@H](C(=O)N[C@@H](CC(=O)O)C(=O)N[C@H](C(=O)C[C@H](C(=O)O)C(C)C)C(C)C)N(C)C(=O)[C@@H](N)CCCN=C(N)N` (stereo in doubt; 1m-A), the No. of mice in assay [21] is 7; in assay [24], 6; in assay [3] (0.5 mg/kg) it was 3; in assay [27] it was 7. Besides, the Paw swelling in [22] is 80%; in assay [23], 45%; in [13] (1 mg/kg) it was 73% and 58%; in assay [25], 60%; in assay [26], 0%.
